As usually defined, the IC50 is the concentration that inhibits the measured activity by half. A higher IC50 goes with weaker potency in that assay.

Some results are limits rather than exact numbers.

A short description of data set [1]: Chemoprevention index, ratio of IC50 for mouse Hepa lclc7 cells to activity against mouse quinone reductase. The data set is classed as functional. The gist of the method:
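Chemoprevention index is calculated as IC50 divided by CD. IC50 is the concentration giving 50% growth inhibition of Hepa 1c1c7 cells. CD is the concentration doubling quinone reductase activity in the same cells. Isoliquiritigenin is the positive control.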

The nature of data set [2]: Cytotoxicity against mouse Hepa lclc7 cells. The data set is classed as cell-based. The gist of the method:
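Hepa 1c1c7 murine hepatoma cells (ATCC CRL-2026) were tested in the QR induction assay format. IC50 is the concentration inhibiting cell growth by 50%.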

For data set [3], the system named is Hepa lclc7. The data set is described as follows: Induction of mouse quinone reductase in mouse Hepa lclc7 cells assessed as concentration required to double enzyme activity. Type of data set: cell-based. The gist of the method:
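Quinone reductase induction assay in Hepa 1c1c7 murine hepatoma cells (ATCC CRL-2026), with isoliquiritigenin as the positive control. CD is the concentration needed to double QR activity.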

Data set [4] in a line: Cytotoxicity against mouse Hepa lclc7 cells at 20 ug/mL. Type of data set: cell-based.

On to `Cc1c(O)cc2c(c1O)C(=O)c1ccc(O)cc1C2=O`, for which the Ratio in data set [1] is listed as 85. The same compound gave an IC50 in data set [2] of 47 µM. In addition, the Activity in data set [3] stood at 0.56 µM.
On to `Cc1c(O)cc2c(c1O)C(=O)c1ccccc1C2=O` [Rubiadin], for which the Ratio in data set [1] is more than 9. For the same compound, the IC50 in data set [2] was more than 74 µM. The Activity in data set [3] was 8.1 µM.
Take `COc1c(O)cc2c(c1O)C(=O)c1ccc(O)cc1C2=O`: the values for the Activity entry in data set [4] and in data set [3] were “Non-toxic” and 0.009 µM, respectively.
Turning to `O=C(/C=C/c1ccc(O)cc1)c1ccc(O)cc1O` [ISOLIQUIRITIGENIN], in data set [1], the Ratio is 9.2. Moreover, the IC50 in data set [2] turned out to be 39 µM. In addition, the Activity in data set [3] worked out at 4.3 µM.
`O=C1c2ccccc2C(=O)c2cc(CO)c(O)cc21`: the Ratio in data set [1] is on record as more than 83. Further, the IC50 in data set [2] is more than 78 µM. In data set [3], the Activity was 0.94 µM.
For `O=C1c2ccccc2C(=O)c2c1ccc(O)c2O` [ATHRAQUINONES A], in that order: 5.1, 62 µM and 12 µM.

These data come from ChEMBL document CHEMBL1141450, “Anthraquinones with quinone reductase-inducing activity and benzophenones from Morinda citrifolia (noni) roots” (J Nat Prod, 2007).
